The source made the active and inactive calls. No cut-off for these calls is given here.
How the values were obtained:
Pseudomonas aeruginosa = assay: Inhibition of LasR-dependent quorum sensing activity in Pseudomonas aeruginosa harboring reporter plasmid lasB-GFP assessed as reduction in GFP expression up to 100 ug/ml measured every 15 mins for 14 hrs by fluorescence assay
How it was run: (§1)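 P. aeruginosa lasB-gfp and rhlA-gfp reporters, grown 16 h at 37 °C with shaking, then diluted to OD450 0.1 in BT minimal medium (10% A10, 0.5% glucose, 0.5% Casamino Acids). No added signal molecule. Fluorescence at 485/535 nm and growth monitored every 15 min for 14 h at 34 °C. Concentrations up to 100 µg/ml.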

Saccharomyces cerevisiae = assay: Inhibition of yeast Pma1 at 100 uM preincubated for 30 mins by spectrophotometric method
How it was run: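 Pma1 purified from Saccharomyces cerevisiae plasma membrane, 0.5 µg per reaction. Enzyme preincubated 30 min at room temperature with 100 µM compound. Reaction buffer: 5 mM ATP, 10 mM MgSO4, 50 mM KNO3, 5 mM NaN3, 3.5 mM molybdate, 20 mM MES-KOH pH 5.9. Run 30 min, then stopped with acidic molybdate/ascorbate/SDS. Released phosphate read at 860 nm after arsenite-citrate treatment (Baginski method).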

Escherichia coli [1] = assay: Growth inhibition of Escherichia coli at 3.13 ug/ml
How it was run: (§2)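 E. coli luxI-gfp reporter: overnight culture 16 h, 37 °C, 180 rpm, diluted to OD450 0.1 in BT minimal medium with 10% A10, 0.5% glucose, 0.5% Casamino Acids. 3-oxo-C6-HSL at 10 nM final. Growth read as OD450 every 15 min over 14 h at 34 °C alongside GFP. Triplicate, 2-fold dilutions from 100 μg/ml.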

Escherichia coli [2] = assay: Growth inhibition of Escherichia coli at 6.2 to 100 ug/ml; how it was run: as §2
[3] = molecular target: T1, HTH-type quorum-sensing regulator RhlR (Pseudomonas aeruginosa (strain ATCC 15692 / PAO1 / 1C / PRS 101 / LMG12228)) (UniProt P54292); assay: Inhibition of RhlR-dependent quorum sensing activity in Pseudomonas aeruginosa harboring reporter plasmid rhlA-gfp assessed as reduction in GFP expression up to 100 ug/ml measured every 15 mins for 14 hrs by fluorescence assay; how it was run: as §1
T1 sequence (whole entry): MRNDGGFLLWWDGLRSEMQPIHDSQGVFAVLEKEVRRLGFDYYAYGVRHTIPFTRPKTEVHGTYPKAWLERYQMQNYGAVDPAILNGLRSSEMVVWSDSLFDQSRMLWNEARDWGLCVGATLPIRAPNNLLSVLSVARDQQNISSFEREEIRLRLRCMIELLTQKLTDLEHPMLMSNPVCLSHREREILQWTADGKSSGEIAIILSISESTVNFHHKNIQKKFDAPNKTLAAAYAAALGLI

Escherichia coli [4] = assay: Inhibition of LuxR-dependent quorum sensing activity in Escherichia coli harboring reporter plasmid LuxI-GFP assessed as reduction in 3-oxo-C6-HSL-induced GFP expression at 3.1 ug/ml measured every 15 mins for 14 hrs by fluorescence assay
How it was run: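 E. coli luxI-gfp monitor: overnight culture 16 h, 37 °C, 180 rpm, diluted to OD450 0.1 in BT minimal medium with 10% A10, 0.5% glucose, 0.5% Casamino Acids. Signal 3-oxo-C6-HSL at 10 nM final. GFP read at ex 485/em 535 nm and OD450 every 15 min, 14 h, 34 °C. Triplicate, 2-fold dilutions from 100 μg/ml.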

CCCCc1ccc(C(=O)O)nc1 [FUSARIC ACID]
inhibition (Pseudomonas aeruginosa): inactive | inhibition (Saccharomyces cerevisiae): inactive | growth inhibition (GI) (Escherichia coli [1]): Non-Toxic | growth inhibition (GI) (Escherichia coli [2]): Toxic | inhibition [3]: inactive | inhibition (Escherichia coli [4]): Active

From ChEMBL document CHEMBL4002598, “Fusaric acid and analogues as Gram-negative bacterial quorum sensing inhibitors” (Eur J Med Chem, 2017)
